Measured values taken from ChEMBL document CHEMBL3797085, “Structure-Based Design and Synthesis of Novel Inhibitors Targeting HDAC8 from Schistosoma mansoni for the Treatment of Schistosomiasis” (J Med Chem, 2016).

Tests used:
[1] = molecular target: Histone deacetylase 1 (Homo sapiens, UniProt Q13547); assay: Inhibition of recombinant human HDAC1 using Cbz-(Ac)Lys-AMC as substrate preincubated for 90 mins followed by trypsin addition measured after 20 mins by fluorescence assay
[2] = molecular target: T1, Histone deacetylase 8 (Homo sapiens, UniProt Q9BY41); assay: Inhibition of recombinant human HDAC8 using Fluor de Lys as substrate preincubated for 90 mins followed by BML-KI176 addition measured after 45 mins by fluorescence assay
T1 sequence (Q9BY41 whole entry): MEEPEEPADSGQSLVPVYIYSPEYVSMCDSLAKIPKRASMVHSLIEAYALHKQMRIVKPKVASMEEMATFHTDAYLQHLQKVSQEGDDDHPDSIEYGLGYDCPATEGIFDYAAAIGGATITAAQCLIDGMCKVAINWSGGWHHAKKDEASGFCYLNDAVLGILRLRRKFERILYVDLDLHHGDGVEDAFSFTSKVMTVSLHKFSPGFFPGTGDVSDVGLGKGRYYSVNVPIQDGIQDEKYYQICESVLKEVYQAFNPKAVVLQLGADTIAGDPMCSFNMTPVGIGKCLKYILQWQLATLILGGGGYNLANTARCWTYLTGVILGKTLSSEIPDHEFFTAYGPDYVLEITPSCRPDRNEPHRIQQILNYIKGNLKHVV

[3] = molecular target: T2, Protein deacetylase HDAC6 (Homo sapiens, UniProt Q9UBN7); assay: Inhibition of recombinant human HDAC6 using Cbz-(Ac)Lys-AMC as substrate preincubated for 90 mins followed by trypsin addition measured after 20 mins by fluorescence assay
T2 sequence (Q9UBN7 whole entry): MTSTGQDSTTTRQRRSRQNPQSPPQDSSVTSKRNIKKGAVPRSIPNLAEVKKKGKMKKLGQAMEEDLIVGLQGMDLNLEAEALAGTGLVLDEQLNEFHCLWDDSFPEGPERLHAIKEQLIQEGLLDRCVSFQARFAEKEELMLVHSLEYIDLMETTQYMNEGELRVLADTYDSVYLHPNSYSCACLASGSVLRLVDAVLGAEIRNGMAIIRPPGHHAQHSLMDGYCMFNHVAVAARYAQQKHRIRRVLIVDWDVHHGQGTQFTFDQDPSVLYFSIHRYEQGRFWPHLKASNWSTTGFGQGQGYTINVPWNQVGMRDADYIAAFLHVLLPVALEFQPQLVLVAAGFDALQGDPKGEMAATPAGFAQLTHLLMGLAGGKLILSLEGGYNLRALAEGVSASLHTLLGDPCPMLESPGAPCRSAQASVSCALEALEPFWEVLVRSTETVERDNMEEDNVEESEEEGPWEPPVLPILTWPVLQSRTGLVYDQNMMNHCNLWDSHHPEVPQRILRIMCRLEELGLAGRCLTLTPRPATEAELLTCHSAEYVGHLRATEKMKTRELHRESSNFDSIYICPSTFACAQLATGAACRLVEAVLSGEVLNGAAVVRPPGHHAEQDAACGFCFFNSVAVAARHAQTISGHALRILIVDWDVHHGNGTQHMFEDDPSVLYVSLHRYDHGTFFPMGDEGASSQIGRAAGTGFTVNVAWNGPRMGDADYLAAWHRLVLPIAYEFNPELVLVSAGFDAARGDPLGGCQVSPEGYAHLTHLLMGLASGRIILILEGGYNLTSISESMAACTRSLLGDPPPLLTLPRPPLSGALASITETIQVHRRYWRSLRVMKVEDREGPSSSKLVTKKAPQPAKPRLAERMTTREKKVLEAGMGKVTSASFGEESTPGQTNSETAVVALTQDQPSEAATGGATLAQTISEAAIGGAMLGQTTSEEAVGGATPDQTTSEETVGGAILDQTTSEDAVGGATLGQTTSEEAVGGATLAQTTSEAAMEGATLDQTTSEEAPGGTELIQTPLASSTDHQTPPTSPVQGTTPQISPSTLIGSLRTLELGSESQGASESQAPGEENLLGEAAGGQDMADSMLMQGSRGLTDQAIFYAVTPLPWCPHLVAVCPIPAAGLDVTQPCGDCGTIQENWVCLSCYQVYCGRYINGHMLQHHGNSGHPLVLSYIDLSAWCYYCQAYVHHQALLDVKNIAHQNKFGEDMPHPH

[4] = molecular target: T3, Histone deacetylase 8 (Schistosoma mansoni, UniProt A5H660); assay: Inhibition of recombinant Schistosoma mansoni HDAC8 expressed in Escherichia coli using Fluor de Lys as substrate preincubated for 90 mins followed by BML-KI176 addition measured after 45 mins by fluorescence assay
T3 sequence (A5H660 whole entry): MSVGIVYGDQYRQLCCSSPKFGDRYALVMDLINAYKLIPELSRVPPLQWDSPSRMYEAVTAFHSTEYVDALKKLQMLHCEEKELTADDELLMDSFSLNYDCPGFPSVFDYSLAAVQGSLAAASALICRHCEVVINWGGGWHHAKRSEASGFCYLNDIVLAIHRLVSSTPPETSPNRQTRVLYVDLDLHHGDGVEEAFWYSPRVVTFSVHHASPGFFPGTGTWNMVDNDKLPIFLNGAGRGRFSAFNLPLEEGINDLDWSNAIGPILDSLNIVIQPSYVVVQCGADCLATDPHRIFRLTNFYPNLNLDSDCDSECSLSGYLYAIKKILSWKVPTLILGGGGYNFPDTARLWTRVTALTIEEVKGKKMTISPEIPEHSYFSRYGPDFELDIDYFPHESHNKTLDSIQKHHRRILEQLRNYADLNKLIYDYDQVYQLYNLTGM
How it was run: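 smHDAC8 produced in E. coli. Fluor de Lys kit: compound, Fluor de Lys-HDAC8 substrate (50 µM) and enzyme incubated 90 min at 37°C, then Developer II for 45 min at 30°C. Reaction stopped with trichostatin A (2 µM). Fluorescence read at ex 390/em 460 nm. IC50 given as mean ± S.E.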

[5] = system: Schistosoma mansoni; assay: Antiparasitic activity against schistosomula stage of Schistosoma mansoni assessed as parasite viability at 10 uM after 48 hrs by Alamar Blue assay relative to control; type: functional
How it was run: (§1)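 Mechanically transformed S. mansoni schistosomula, 100 per well, in Medium 199 with 10% FCS, penicillin, streptomycin and rifampicin, held 3 h at 37°C/5% CO2 before use. […] Resazurin added at 48 h; fluorescence (ex 530/em 590 nm) read 24 h later, corrected for drug-medium background. Ethanol-killed larvae as dead control. Triplicate wells, two biological replicates.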

[6] = Cytotoxicity against HEK293 cells assessed as cell viability at 50 uM after 24 hrs by Alamar Blue assay relative to control; type: cell-based; conditions: human, read-out: Activity
How it was run: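 AlamarBlue added after 24 h, incubated a further 21 h; resorufin fluorescence ex 560/em 590 nm. Triplicates; viability relative to untreated cells; daunorubicin positive control.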

[7] = system: Schistosoma mansoni; assay: Antiparasitic activity against schistosomula stage of Schistosoma mansoni assessed as parasite viability at 20 uM after 48 hrs by Alamar Blue assay relative to control; type: functional; how it was run: as §1

Sequence of Histone deacetylase 1 (Q13547 whole entry): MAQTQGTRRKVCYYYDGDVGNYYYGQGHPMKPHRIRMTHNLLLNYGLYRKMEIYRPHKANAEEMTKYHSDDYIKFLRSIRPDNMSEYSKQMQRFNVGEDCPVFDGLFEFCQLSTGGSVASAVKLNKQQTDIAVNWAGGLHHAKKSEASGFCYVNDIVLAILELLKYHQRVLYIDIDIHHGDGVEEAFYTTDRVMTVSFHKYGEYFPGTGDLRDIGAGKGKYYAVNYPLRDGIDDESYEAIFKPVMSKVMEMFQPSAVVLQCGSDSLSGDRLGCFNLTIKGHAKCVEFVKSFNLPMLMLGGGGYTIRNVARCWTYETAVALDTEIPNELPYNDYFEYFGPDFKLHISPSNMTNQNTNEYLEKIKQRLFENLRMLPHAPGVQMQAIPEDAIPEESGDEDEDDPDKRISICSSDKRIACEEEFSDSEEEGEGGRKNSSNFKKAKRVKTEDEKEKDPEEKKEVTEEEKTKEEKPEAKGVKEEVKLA

Structure (SMILES) | IC50 ([1]; read-out: IC50) | IC50 ([2]; read-out: IC50) | IC50 ([3]; read-out: IC50) | IC50 ([4]; read-out: IC50) | Activity [5] | viability at 24 h, 50 µM [6] | Activity [7] | IC50 [1] | IC50 [2] | IC50 [3] | IC50 [4]
O=C1CCSc2ccc(C(=O)NO)cc2N1 | 9800 nM | 620 nM | 1300 nM | 1220 nM | – | – | – | – | – | – | –
O=C(NO)c1ccc(Cl)c(NC(=O)c2ccccc2)c1 | 11600 nM | 120 nM | 120 nM | 67 nM | 84.7% | 72.2% | – | – | – | – | –
COc1ccc(C(=O)NO)cc1NC(=O)c1cccc(-c2ccccc2)c1 | – | – | – | 290 nM | 58.8% | 76.2% | 57% | – | – | – | –
COc1ccc(C(=O)NO)cc1S(=O)(=O)Nc1ccc(C)cc1 | 20000 nM | 19.8 nM | 2400 nM | 485 nM | 77.7% | 80.2% | 73.8% | – | – | – | –
O=C(NO)c1ccc(Cl)c(NC(=O)c2ccc([N+](=O)[O-])cc2)c1 | – | – | – | 394 nM | 85.3% | 79.1% | 68.1% | – | – | – | –
CC1Sc2ccc(C(=O)NO)cc2NC1=O (stereo unspecified) | 27500 nM | 970 nM | 3600 nM | 1480 nM | – | – | – | – | – | – | –
O=C(NO)c1cccc(NC(=O)c2ccccc2)c1 | – | 582 nM | – | 468 nM | 79.2% | – | 75.6% | – | – | – | –
O=C(NO)c1ccc2ccccc2n1 | – | 582 nM | – | 8200 nM | 95.6% | 73.3% | – | – | – | – | –
COc1ccc(C(=O)NO)cc1NC(=O)c1ccc(Cl)cc1 | 2900 nM | 240 nM | 900 nM | 146 nM | – | 92.6% | – | – | – | – | –
CCCOc1ccc(C(=O)NO)cc1NC(=O)c1ccccc1 | – | – | – | 267 nM | – | 97.4% | – | – | – | – | –
COc1ccc(C(=O)NO)cc1NC(=O)c1ccccc1Cl | 9600 nM | 211 nM | 3100 nM | 699 nM | 89.5% | 96.9% | 66.5% | – | – | – | –
COc1ccc(C(=O)O)cc1NC(=O)c1ccc(-c2ccccc2)cc1 | – | – | – | – | – | – | – | Not Active | Not Active | Not Active | Not Active
COc1ccc(C(=O)NO)cc1NC(=O)c1ccc(Cl)cc1Cl | 13000 nM | 548 nM | 2300 nM | 122 nM | 77.8% | 95.1% | 50.7% | – | – | – | –
O=C(NO)c1ccc(Cl)c(NC(=O)c2ccc(Oc3ccccc3)cc2)c1 | 8500 nM | 1080 nM | 150 nM | 979 nM | – | – | – | – | – | – | –
COc1ccc(C(=O)NO)cc1NC(=O)c1ccccc1 | 2300 nM | 88.3 nM | 2500 nM | 190 nM | 77.4% | 67.3% | 74.8% | – | – | – | –
COc1ccc(C(=O)NO)cc1OCc1ccccc1 | – | – | – | 268 nM | – | – | – | – | – | – | –
COC(=O)c1ccc(OC)c(NC(=O)c2ccc(-c3ccccc3)cc2)c1 | – | – | – | – | – | 47.2% | – | Not Active | Not Active | Not Active | Not Active
COc1ccc(Cn2ccc3ccc(C(=O)NO)cc32)cc1 | – | – | – | 436 nM | 70.6% | – | 62.3% | – | – | – | –
CCOc1ccc(C(=O)Nc2cc(C(=O)NO)ccc2OC)cc1 | 4400 nM | 438 nM | 1000 nM | 305 nM | – | 87.7% | – | – | – | – | –
Cc1ccc(C(=O)NO)cc1NC(=O)c1ccc2ccccc2n1 | 2700 nM | 30.3 nM | 90 nM | 96.1 nM | 74.9% | – | 59.4% | – | – | – | –
O=C(C1CCCCC1)N1CC(=O)N2CCc3ccccc3C2C1 (stereo unspecified) [PRAZIQUANTEL] | – | – | – | – | 92% | – | 89% | – | – | – | –
O=C(NO)c1cccc(NC2CCCCC2)c1 | 130000 nM | 830 nM | – | 3630 nM | 82.7% | 70.7% | – | – | – | – | –
CCOc1ccc(C(=O)NO)cc1NC(=O)c1ccccc1 | 4600 nM | 172 nM | 1300 nM | 129 nM | 89.7% | 70.4% | – | – | – | – | –
